Assay outcomes (PubChem BioAssay)
Cl transport mod = modulators of human KCC2 chloride dependent transport. Q9H2X9. KCC2 cells, thallium flux FluoZin-2 fluorescence. B-score of Tl+ flux slope (higher = more flux/activation; lower = inhibition) at 10 µM. actives 2.2% (n = 190,000). AID 1456;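 active = thallium flux slope and its plate-corrected score both differing from the plate sample mean at a set confidence after two filtering rounds, in either direction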;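 also: slope of fluorescence scaled to starting intensity during 10 to 20 s after thallium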
Target sequence (Q9H2X9 whole entry, looked up): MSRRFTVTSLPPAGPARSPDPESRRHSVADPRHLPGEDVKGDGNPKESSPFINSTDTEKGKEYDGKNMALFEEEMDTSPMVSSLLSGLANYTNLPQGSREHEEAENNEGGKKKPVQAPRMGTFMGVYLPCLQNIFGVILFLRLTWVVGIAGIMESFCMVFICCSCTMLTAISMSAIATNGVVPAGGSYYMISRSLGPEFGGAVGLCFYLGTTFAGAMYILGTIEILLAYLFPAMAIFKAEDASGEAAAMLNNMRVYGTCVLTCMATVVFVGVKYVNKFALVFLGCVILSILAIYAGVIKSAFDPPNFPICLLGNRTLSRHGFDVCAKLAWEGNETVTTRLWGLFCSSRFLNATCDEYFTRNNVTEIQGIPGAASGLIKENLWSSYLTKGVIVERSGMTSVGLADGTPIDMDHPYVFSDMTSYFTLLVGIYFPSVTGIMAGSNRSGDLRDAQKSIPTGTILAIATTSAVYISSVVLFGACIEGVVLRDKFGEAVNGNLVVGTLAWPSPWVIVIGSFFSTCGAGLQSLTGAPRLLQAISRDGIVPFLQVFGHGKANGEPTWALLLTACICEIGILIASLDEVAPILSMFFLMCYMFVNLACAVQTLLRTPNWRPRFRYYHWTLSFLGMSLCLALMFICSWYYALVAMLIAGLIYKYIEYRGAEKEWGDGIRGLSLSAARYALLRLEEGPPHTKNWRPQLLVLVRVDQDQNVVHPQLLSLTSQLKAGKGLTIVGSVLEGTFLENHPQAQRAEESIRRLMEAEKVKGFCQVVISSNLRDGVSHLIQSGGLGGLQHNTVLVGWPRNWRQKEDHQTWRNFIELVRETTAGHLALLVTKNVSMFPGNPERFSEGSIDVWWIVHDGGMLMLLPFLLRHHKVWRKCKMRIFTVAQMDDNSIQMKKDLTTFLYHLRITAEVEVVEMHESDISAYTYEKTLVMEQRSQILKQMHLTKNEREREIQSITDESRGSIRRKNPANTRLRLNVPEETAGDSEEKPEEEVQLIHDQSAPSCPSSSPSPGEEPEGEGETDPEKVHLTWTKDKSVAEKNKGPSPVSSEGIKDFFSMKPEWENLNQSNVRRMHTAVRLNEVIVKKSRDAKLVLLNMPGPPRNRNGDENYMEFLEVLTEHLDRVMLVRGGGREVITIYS
RAM network inh = blocks the yeast RAM network; inhibition, % at 50 µM; actives 1.8% (n = 190,000); AID 868; S. cerevisiae dse1pr::URA3 reporter, 5-FOA growth OD615, 2 d; analog-sensitive cbk1-as2 kinase mutant strain;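 active = inhibition above a set limit, 3 SD over mean compound inhibition, cut at about 8.4% in these data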;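 also: 0% = DMSO-only wells with no growth and 100% = 10 µM 1-NA-PP1 full growth; inhibition rescues growth on 5-FOA so higher OD means more RAM inhibition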
Yeast lifespan up = yeast lifespan extension. inhibition of the nicotinamide effect, % at 10 µM. actives 0.68% (n = 130,000). S. cerevisiae growth with nicotinamide, OD615; deaD strain in restrictive glucose medium. AID 775;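 active = inhibition above a set limit, placed 3 SD over the median of all compounds, cut at about 26% in these data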;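 also: 0% = nicotinamide-treated wells and 100% = cells grown without nicotinamide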
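Assay system: engineered S. cerevisiae DeaD replicative-lifespan strain, galactose-grown log-phase cells; medium: restrictive CSMM-D dextrose medium; also added: nicotinamide, 1.5 mM, co-present with compound; schedule: 48 h compound exposure at 30 °C, humidified; detection: absorbance at 615 nm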
Yeast growth inh = reduces growth of yeast BB579 in restrictive medium. inhibition, % at 10 µM. actives 0.51% (n = 140,000). AID 804. S. cerevisiae BB579 growth, OD615, 48 h;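 active = inhibition above a set limit, 3 SD over the mean compound inhibition, cut at about 44% in these data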
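test system = yeast BB579 (DeaD) | buffer or medium = restrictive CSMM-D medium | doses = single compound dose of 10 µM, 0.25% DMSO final | times = 4 h preincubation and 48 h exposure at 30 °C | technique = culture absorbance at 615 nm | benchmarks = amphotericin B 10 µg/mL, positive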
WT yeast gro inh = growth inhibition of WT yeast, mitochondrial fusion screen | mitochondrial fusion phenotypic screen, WT strain | actives 2.1% (n = 190,000) | AID 1362 | inhibition, % at 10 µM; in the data active = inhibition above about 58%; tested in S. cerevisiae
KCC2 secondary = KCC2 (human) modulation, secondary assay. shares compounds with Cl transport mod. HEK293-KCC2, thallium flux, FluoZin2 fluorescence; stronger effect = higher value. normalised thallium flux (F/F0 slope) at 10 µM. actives 15% (n = 3,700). AID 1713;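 active = thallium flux slope above the same plate's solvent-only control mean plus 3 SD; inconclusive = the two replicate wells disagree; inactive = no significant difference from solvent-only control wells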
KCC2 bumet counter = thallium flux persisting under bumetanide in KCC2 cells, counter-screen secondary assay; AID 1714; HEK293-KCC2 + bumetanide/ouabain, thallium flux FluoZin2; stronger effect = higher value; normalized thallium flux at 10 µM; actives 49% (n = 3,700); shares compounds with Cl transport mod;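 active = thallium entry rate above the same plate's blocked-transporter control wells by more than 3 SD; inconclusive = the two repeat wells disagree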;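 also: raw slope of fluorescence over initial fluorescence between 10 and 20 s after thallium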
KCC2 secondary2 = KCC2 (human) modulation, second secondary assay | shares compounds with Cl transport mod | HEK293-KCC2, thallium flux FluoZin2 fluorescence; actives lie on both sides; F/F0 rise rate, 10–20 s post-thallium | actives 23% (n = 3,700) | normalized thallium flux at 10 µM;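 active = thallium flux slope more than 3 SD above or below the plate's solvent-only control mean, mostly below; inconclusive = the two repeat wells disagreed; inactive = no significant shift from solvent-only controls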;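 also: raw slope with 0.1% DMSO as baseline and bumetanide as block control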
HEK counter1 = counter-screen for KCC2 modulators: effect in parental HEK293 cells; AID 1716; thallium flux rate (normalised fluorescence) at 10 µM; thallium flux FluoZin2, ouabain; baseline-ratio fluorescence slope, 10–20 s after thallium; actives 46% (n = 3,700); shares compounds with Cl transport mod;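 active = thallium flux rate significantly above the same plate's solvent-only control wells, beyond their mean plus 3 SD; inconclusive = the two replicate wells gave conflicting results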
KCC2 ouabain = confirmation of human KCC2 modulators with ouabain. shares compounds with Cl transport mod. HEK293-KCC2, thallium flux FluoZin2 fluorescence; bidirectional: low = inhibitor, high = activator. raw Tl+ flux slope (below DMSO = inhibition, above = activation) at 10 µM. actives 48% (n = 3,700). AID 1717;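 active = thallium flux slope beyond 3 SD from same-plate DMSO control mean in most replicates, usually higher, sometimes lower; inconclusive = repeat tests gave conflicting results; inactive = no significant difference from controls in most replicates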;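 also: slope of initial-normalized fluorescence between seconds 10 and 20 after thallium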
HEK293 Tl flux2 = counter-screen for KCC2 modulators: effect in parental HEK293 cells. shares compounds with Cl transport mod. thallium flux FluoZin-2 fluorescence slope. thallium flux slope at 10 µM. actives 33% (n = 3,700). AID 1718;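 active = thallium flux slope above the same plate's solvent-control mean plus 3 SD in both duplicate wells; inconclusive = duplicate wells that disagreed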;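 also: run without ouabain in cells lacking the KCC2 cotransporter; slope of fluorescence scaled to its starting value between 10 and 20 s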
* = called active by the depositor; ? = inconclusive; nt = no result given. This is a sample that favours compounds with a hit; in the whole collection about 5.5% have one here.

SMILES | Cl transport mod | RAM network inh | Yeast lifespan up | Yeast growth inh | WT yeast gro inh | KCC2 secondary | KCC2 bumet counter | KCC2 secondary2 | HEK counter1 | KCC2 ouabain | HEK293 Tl flux2
O=C(NCCOc1ccccc1F)c1ccccc1SCc1ccc(F)cc1 | -6.2* | 5 | 4 | -31 | 39 | 0.0094 | 0.007 | 0.022* | 0.0058 | 0.012* | 0.009
CC(C)CN1C=C2C(=O)C(C)(OC(=O)CCc3ccccc3)C(=O)C=C2C=C1c1ccc(C#N)cc1 (stereo not drawn) | 3.1* | nt | nt | nt | nt | 0.01 | 0.0064 | 0.036 | 0.0076 | 0.023 | ?
NC(=O)C1(N2CCCCC2)CCN(C(=O)CSc2nc3ccccc3s2)CC1 | -2.2 | 1 | -7 | -22 | 43 | nt | nt | nt | nt | nt | nt
Cc1ccc(SCC(=O)N2CCN(c3ccccn3)CC2)cc1 | 0.36 | nt | nt | nt | nt | nt | nt | nt | nt | nt | nt
Cc1csc(=N)n1CC(=O)N1CCc2ccccc21 | -0.27 | 1 | -7 | -46 | -14 | nt | nt | nt | nt | nt | nt
CC(/C=C/c1ccccc1F)=N\NC(=O)c1ccc(Cl)cc1 | 6.2* | 0 | nt | nt | -2 | 0.024* | 0.02* | ? | 0.015* | 0.022* | 0.019*
Cn1cccc1Cc1nnc(SCC(=O)Nc2ccc3c(c2)OCO3)n1-c1ccc(F)cc1 | 0.027 | 8 | -4 | -30 | 3 | nt | nt | nt | nt | nt | nt
Cc1cccc(Nc2n[nH]c(=S)s2)c1C | -5.3* | 0 | -9 | -27 | 19 | 0.0057 | 0.0068 | 0.017* | 0.0072 | 0.0074* | ?
CC(=O)N(/N=C/c1cccc(C)c1)c1nc(-c2ccc(Br)cc2)cs1 | 0.39 | 4 | 7 | -86 | -22 | nt | nt | nt | nt | nt | nt
CSc1ncc(Cl)c(C(=O)Nc2nnc(SC/C=C/c3ccccc3)s2)n1 | 28* | 5 | -7 | 11 | 39 | 0.0065 | 0.082* | 0.054* | 0.064* | 0.066* | 0.041*
COC(=O)c1sc(-c2ccc(Cl)cc2)cc1NC(=O)/C=C/C(=O)O | -4.1* | nt | nt | nt | nt | 0.0095 | 0.008* | 0.03 | 0.0075 | 0.014* | 0.012
CC1=CC(=C2C=CC(=O)C=C2)C=C(C)N1C | 1.5 | nt | nt | nt | nt | nt | nt | nt | nt | nt | nt
O=S1(=O)C=C(SCc2cccc(Cl)c2)Nc2ccccc21 | -3.4* | 2 | -20 | -11 | -10 | ? | 0.0054 | 0.03 | 0.0072 | 0.016* | 0.01
CCOC(=O)c1c(C)n(C)c2ccc(OC)c(NC(=O)CCN3CCC(Cc4ccccc4)CC3)c12 | -0.47 | nt | nt | nt | nt | nt | nt | nt | nt | nt | nt
CCC(C)n1c(SCC(=O)NC(=O)c2cccn2C)nc2ccccc2c1=O (stereo not drawn) | 22* | 3 | nt | nt | 25 | 0.016* | 0.096* | 0.037 | 0.037* | 0.042* | 0.017*
CCc1cc2cccc(C)c2nc1SCC(=O)NNC(=O)c1ccco1 | nt | 4 | 0 | -33 | 12 | 0.0096 | 0.01* | 0.032 | 0.011* | 0.021 | 0.011
O=C(NCCc1ccc(Cl)cc1)/C(=C/c1cccnc1)NC(=O)c1ccccc1 | -0.12 | -1 | 4 | -14 | 6 | nt | nt | nt | nt | nt | nt
CSc1ccc(NC(=O)N2CC=C(n3c(=O)[nH]c4ccccc43)CC2)cc1 | -1 | 5 | 2 | -25 | -8 | nt | nt | nt | nt | nt | nt
C#CC[N+](C)(C)CCCCCCCC | 0.36 | 0 | 2 | -5 | -1 | nt | nt | nt | nt | nt | nt
C=CCNC(=S)NC(=O)c1oc2ccccc2c1C | 11* | 5 | nt | nt | 27 | 0.011 | 0.035* | 0.034 | 0.021* | 0.042* | 0.012*
CC[C@H]1OC(=O)[C@H](C)[C@@H](O[C@H]2C[C@@](C)(OC)[C@@H](O)[C@H](C)O2)[C@H](C)[C@@H](O[C@@H]2O[C@H](C)C[C@H](N(C)C)[C@H]2O)[C@](C)(OC)C[C@@H](C)C(=O)[C@H](C)[C@@H](O)[C@]1(C)O | -0.019 | nt | nt | nt | 59 | nt | nt | nt | nt | nt | nt
CC(C)(C)c1cc(C(=O)NNC(=O)c2ccc(Cl)cc2)no1 | 94* | nt | nt | nt | nt | 0.037* | 0.1* | 0.05* | 0.057* | ? | 0.026*
Oc1ccc(-c2csc(NCc3ccco3)n2)cc1 | nt | 3 | -28 | -16 | 10 | 0.0086 | 0.0046 | 0.032 | 0.0056* | 0.016* | 0.0087
CN(C)c1cc(-c2ccc(Cl)c(Cl)c2)oc(=O)c1Cl | 0.67 | nt | nt | nt | nt | nt | nt | nt | nt | nt | nt
CCN(c1ccccc1)c1nc2nonc2nc1NCCO | -0.93 | nt | nt | nt | nt | nt | nt | nt | nt | nt | nt
SMILES | Cl transport mod | RAM network inh | Yeast lifespan up | Yeast growth inh | WT yeast gro inh | KCC2 secondary | KCC2 bumet counter | KCC2 secondary2 | HEK counter1 | KCC2 ouabain | HEK293 Tl flux2
Cc1ccccc1OCc1nnc(SCC(=O)Nc2ccc3nc(SCC(=O)Nc4ccccc4)sc3c2)n1C | 1.4 | 3 | 1 | -9 | 21 | nt | nt | nt | nt | nt | nt
Cc1nc(NC(=S)NC(=O)c2cncc(Br)c2)ccc1Br | nt | 1 | nt | nt | 2 | nt | nt | nt | nt | nt | nt
COC(=O)N/N=C1\CCCc2c(C)cc(C)cc21 | 0.71 | 2 | nt | nt | -2 | nt | nt | nt | nt | nt | nt
CN(C)S(=O)(=O)c1ccc(Cl)c(NC(=O)COC(=O)C2CSC3(C)CCC(=O)N23)c1 (stereo not drawn) | -0.21 | 1 | -1 | -15 | 1 | nt | nt | nt | nt | nt | nt
CC1Cc2nc(SCC(=O)Nc3ccc4c(c3)OCO4)n(CCc3ccccc3)c(=O)c2S1 (stereo not drawn) | -4* | 6 | -8 | 11 | 12 | 0.0061 | 0.0056 | 0.034 | ? | 0.017* | 0.011
O=C(NC(=S)Nc1cccc2ncccc12)c1ccco1 | 13* | 1 | nt | nt | 2 | ? | 0.032* | ? | 0.021* | 0.028* | 0.023*
CCN(CC)CCSc1nc2ccccc2c(=S)n1-c1ccccc1 | 2.8* | 0 | nt | nt | 20 | 0.01 | 0.0056 | 0.034 | 0.0086 | 0.02 | 0.011
OCCN(Cc1ccccc1)C(=S)NC1CCCCC1 | -0.19 | 2 | nt | nt | 5 | nt | nt | nt | nt | nt | nt
Cc1cc(C)n2c(Br)c(CSc3nc4ccccc4s3)nc2n1 | -3.7* | 3 | 9 | -70 | 16 | 0.0069 | 0.0051 | 0.027* | 0.0061* | 0.016* | 0.0096
CC(/C=C\C=C\c1ccccc1)=N\NC(=O)c1cncc(Br)c1 | 13* | 0 | nt | nt | 28 | ? | 0.029* | 0.036 | 0.038* | 0.031* | 0.017*
CCCCn1c(=O)c(CC(C)=O)nc2ccccc21 | nt | 2 | -3 | -1 | -12 | nt | nt | nt | nt | nt | nt
